Experimental data taken from ChEMBL document CHEMBL5724801, “EUbOPEN Chemogenomics Library - Multiplex” (2024).
Several values for one entry are separate records, joined by “and”; a condition that tells them apart may be missing. Equal values may be shown once.

Test system: Fibroblast
Test: Multiplex assay against human fibroblast
Assay type: toxicity, cell-based
Method in brief: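 Values for tubulin, mitochondrial-mass and membrane-permeability phenotypes are per cents of cells with healthy nuclei. These cells were identified by CellPathfinder machine-learning gating of live cells that had been stained at seeding with Hoechst33342, BioTracker Green Microtubule Cytoskeleton Dye, MitoTracker Red and Annexin V Alexa Fluor 680 and imaged on a CQ1 microscope at 37°C and 5% CO2 after compound addition. The gating first set Hoechst high-intensity objects apart from normal cells, then split normal cells into healthy, pyknosed or fragmented nuclei, and pyknosed cells into mitotic or apoptotic.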

[1] = 12 h, 1 µM, compound concentration 1 uM
[2] = 12 h, 10 µM, compound concentration 10 uM
[3] = 24 h, 1 µM, compound concentration 1 uM
[4] = 24 h, 10 µM, compound concentration 10 uM
[5] = 48 h, 1 µM, compound concentration 1 uM
[6] = 48 h, 10 µM, compound concentration 10 uM

CN1C[C@H](C(=O)N[C@]2(C)O[C@@]3(O)[C@@H]4CCCN4C(=O)[C@H](Cc4ccccc4)N3C2=O)C[C@@H]2c3cccc4[nH]cc(c34)C[C@H]21.CS(=O)(=O)O [DIHYDROERGOTAMINE MESYLATE]
Population Apoptotic (%) [1]: 25% and 47%
Population Fragmented Nuclei (%) [1]: 13% and 32%
Population Healthy Nuclei (%) [1]: 70% and 51%
Population Hoechst High Intensity Objects (%) [1]: 1% and 7%
Population Membrane Permeable-Phenotype (%) [1]: 1% and 6%
Population Mitochondria Different-Phenotype (%) [1]: 1% and 5%
Population Mitotic Cells (%) [1]: 75% and 52%
Population Normal (%) [1]: 98% and 92%
Population Pyknosed Nuclei (%) [1]: 16%
Population Tubulin-Different-Phenotype (%) [1]: 23% and 31%
Total Cell Count [1]: 127 and 155
Population Apoptotic (%) [2]: 57% and 31%
Population Fragmented Nuclei (%) [2]: 27% and 33%
Population Healthy Nuclei (%) [2]: 65% and 45%
Population Hoechst High Intensity Objects (%) [2]: 0% and 8%
Population Membrane Permeable-Phenotype (%) [2]: 0% and 2%
Population Mitochondria Different-Phenotype (%) [2]: 5% and 0%
Population Mitotic Cells (%) [2]: 42% and 68%
Population Normal (%) [2]: 100% and 91%
Population Pyknosed Nuclei (%) [2]: 7% and 21%
Total Cell Count [2]: 92 and 114
Population Apoptotic (%) [3]: 38% and 47%
Population Fragmented Nuclei (%) [3]: 14% and 30%
Population Healthy Nuclei (%) [3]: 75% and 56%
Population Hoechst High Intensity Objects (%) [3]: 1% and 4%
Population Membrane Permeable-Phenotype (%) [3]: 0% and 7%
Population Mitochondria Different-Phenotype (%) [3]: 0% and 3%
Population Mitotic Cells (%) [3]: 61% and 52%
Population Normal (%) [3]: 98% and 95%
Population Pyknosed Nuclei (%) [3]: 10% and 13%
Population Tubulin-Different-Phenotype (%) [3]: 18% and 50%
Total Cell Count [3]: 130 and 149
Population Apoptotic (%) [4]: 55% and 31%
Population Fragmented Nuclei (%) [4]: 17% and 35%
Population Healthy Nuclei (%) [4]: 72% and 43%
Population Hoechst High Intensity Objects (%) [4]: 1% and 5%
Population Membrane Permeable-Phenotype (%) [4]: 0% and 6%
Population Mitochondria Different-Phenotype (%) [4]: 1% and 0%
Population Mitotic Cells (%) [4]: 44% and 68%
Population Normal (%) [4]: 98% and 94%
Population Pyknosed Nuclei (%) [4]: 10% and 20%
Total Cell Count [4]: 89 and 113
Population Apoptotic (%) [5]: 57% and 53%
Population Fragmented Nuclei (%) [5]: 20% and 38%
Population Healthy Nuclei (%) [5]: 68% and 50%
Population Hoechst High Intensity Objects (%) [5]: 1% and 5%
Population Membrane Permeable-Phenotype (%) [5]: 0% and 6%
Population Mitochondria Different-Phenotype (%) [5]: 2% and 6%
Population Mitotic Cells (%) [5]: 42% and 46%
Population Normal (%) [5]: 98% and 94%
Population Pyknosed Nuclei (%) [5]: 10% and 11%
Population Tubulin-Different-Phenotype (%) [5]: 30% and 48%
Total Cell Count [5]: 134 and 139
Population Apoptotic (%) [6]: 63% and 76%
Population Fragmented Nuclei (%) [6]: 21% and 44%
Population Healthy Nuclei (%) [6]: 65% and 44%
Population Hoechst High Intensity Objects (%) [6]: 3%
Population Membrane Permeable-Phenotype (%) [6]: 1% and 11%
Population Mitochondria Different-Phenotype (%) [6]: 3% and 5%
Population Mitotic Cells (%) [6]: 36% and 23%
Population Normal (%) [6]: 96%
Population Pyknosed Nuclei (%) [6]: 12% and 10%
Population Tubulin-Different-Phenotype (%) [6]: 20% and 55%
Total Cell Count [6]: 91 and 126

Cc1c(CC(=O)O)c2cccnc2n1Cc1ccc(S(C)(=O)=O)cc1C(F)(F)F [FEVIPIPRANT]
Population Apoptotic (%) [1]: 44% and 25%
Population Fragmented Nuclei (%) [1]: 22% and 33%
Population Healthy Nuclei (%) [1]: 60% and 48%
Population Hoechst High Intensity Objects (%) [1]: 3%
Population Mitochondria Different-Phenotype (%) [1]: 3% and 12%
Population Mitotic Cells (%) [1]: 55% and 74%
Population Normal (%) [1]: 96%
Population Pyknosed Nuclei (%) [1]: 18% and 17%
Population Tubulin-Different-Phenotype (%) [1]: 20% and 56%
Total Cell Count [1]: 156
Population Apoptotic (%) [2]: 34% and 22%
Population Fragmented Nuclei (%) [2]: 10% and 21%
Population Healthy Nuclei (%) [2]: 71% and 54%
Population Hoechst High Intensity Objects (%) [2]: 3% and 5%
Population Membrane Permeable-Phenotype (%) [2]: 1% and 9%
Population Mitochondria Different-Phenotype (%) [2]: 4% and 6%
Population Mitotic Cells (%) [2]: 65% and 77%
Population Normal (%) [2]: 96% and 94%
Population Pyknosed Nuclei (%) [2]: 17% and 23%
Population Tubulin-Different-Phenotype (%) [2]: 25% and 55%
Total Cell Count [2]: 132 and 139
Population Apoptotic (%) [3]: 55% and 52%
Population Fragmented Nuclei (%) [3]: 14% and 35%
Population Healthy Nuclei (%) [3]: 66% and 47%
Population Hoechst High Intensity Objects (%) [3]: 3%
Population Membrane Permeable-Phenotype (%) [3]: 1% and 4%
Population Mitochondria Different-Phenotype (%) [3]: 5% and 8%
Population Mitotic Cells (%) [3]: 44% and 48%
Population Normal (%) [3]: 96%
Population Pyknosed Nuclei (%) [3]: 19% and 17%
Population Tubulin-Different-Phenotype (%) [3]: 23% and 50%
Total Cell Count [3]: 156 and 150
Population Apoptotic (%) [4]: 57% and 31%
Population Fragmented Nuclei (%) [4]: 16% and 22%
Population Healthy Nuclei (%) [4]: 67% and 55%
Population Hoechst High Intensity Objects (%) [4]: 1% and 7%
Population Membrane Permeable-Phenotype (%) [4]: 1% and 5%
Population Mitochondria Different-Phenotype (%) [4]: 2% and 5%
Population Mitotic Cells (%) [4]: 42% and 68%
Population Normal (%) [4]: 98% and 92%
Population Pyknosed Nuclei (%) [4]: 16% and 21%
Population Tubulin-Different-Phenotype (%) [4]: 24% and 52%
Total Cell Count [4]: 130 and 146
Population Apoptotic (%) [5]: 65% and 63%
Population Fragmented Nuclei (%) [5]: 16% and 39%
Population Healthy Nuclei (%) [5]: 67% and 47%
Population Hoechst High Intensity Objects (%) [5]: 5% and 6%
Population Membrane Permeable-Phenotype (%) [5]: 0% and 4%
Population Mitochondria Different-Phenotype (%) [5]: 4% and 8%
Population Mitotic Cells (%) [5]: 35% and 36%
Population Normal (%) [5]: 94% and 93%
Population Pyknosed Nuclei (%) [5]: 16% and 12%
Population Tubulin-Different-Phenotype (%) [5]: 16% and 47%
Total Cell Count [5]: 132 and 157
Population Apoptotic (%) [6]: 73% and 58%
Population Fragmented Nuclei (%) [6]: 22% and 32%
Population Healthy Nuclei (%) [6]: 62% and 53%
Population Hoechst High Intensity Objects (%) [6]: 2%
Population Membrane Permeable-Phenotype (%) [6]: 0% and 3%
Population Mitochondria Different-Phenotype (%) [6]: 3% and 2%
Population Mitotic Cells (%) [6]: 26% and 41%
Population Normal (%) [6]: 97%
Population Pyknosed Nuclei (%) [6]: 14%
Population Tubulin-Different-Phenotype (%) [6]: 29% and 52%
Total Cell Count [6]: 132 and 171

COCCNc1cc(NC(=O)N2CCCc3cc(CN4CCN(C)CC4=O)c(C=O)nc32)ncc1C#N [FGF401]
Population Apoptotic (%) [1]: 10.64% and 13.95%
Population Fragmented Nuclei (%) [1]: 11.5% and 4.82%
Population Healthy Nuclei (%) [1]: 65% and 77.91%
Population Hoechst High Intensity Objects (%) [1]: 0%
Population Membrane Permeable-Phenotype (%) [1]: 3.85% and 1.03%
Population Mitochondria Different-Phenotype (%) [1]: 6.15% and 8.25%
Population Mitotic Cells (%) [1]: 89.36% and 86.05%
Population Normal (%) [1]: 100%
Population Pyknosed Nuclei (%) [1]: 23.5% and 17.27%
Population Tubulin-Different-Phenotype (%) [1]: 13.08% and 10.31%
Total Cell Count [1]: 200 and 249
Population Apoptotic (%) [2]: 14.63% and 19.35%
Population Fragmented Nuclei (%) [2]: 15.03% and 6.59%
Population Healthy Nuclei (%) [2]: 58.17% and 76.37%
Population Hoechst High Intensity Objects (%) [2]: 0%
Population Membrane Permeable-Phenotype (%) [2]: 3.37% and 5.76%
Population Mitochondria Different-Phenotype (%) [2]: 11.24% and 10.07%
Population Mitotic Cells (%) [2]: 85.37% and 80.65%
Population Normal (%) [2]: 100%
Population Pyknosed Nuclei (%) [2]: 26.8% and 17.03%
Population Tubulin-Different-Phenotype (%) [2]: 22.47% and 25.9%
Total Cell Count [2]: 153 and 182
Population Apoptotic (%) [3]: 11.11% and 15.38%
Population Fragmented Nuclei (%) [3]: 11.01% and 5.33%
Population Healthy Nuclei (%) [3]: 68.35% and 89.34%
Population Hoechst High Intensity Objects (%) [3]: 0%
Population Membrane Permeable-Phenotype (%) [3]: 7.38% and 0.46%
Population Mitochondria Different-Phenotype (%) [3]: 4.7% and 6.42%
Population Mitotic Cells (%) [3]: 88.89% and 84.62%
Population Normal (%) [3]: 100%
Population Tubulin-Different-Phenotype (%) [3]: 9.4% and 12.84%
Total Cell Count [3]: 218 and 244
Population Apoptotic (%) [4]: 8.57% and 3.23%
Population Fragmented Nuclei (%) [4]: 12.26% and 4.02%
Population Healthy Nuclei (%) [4]: 65.16% and 80.4%
Population Hoechst High Intensity Objects (%) [4]: 0%
Population Membrane Permeable-Phenotype (%) [4]: 8.91% and 3.75%
Population Mitochondria Different-Phenotype (%) [4]: 6.93% and 8.75%
Population Mitotic Cells (%) [4]: 91.43% and 96.77%
Population Normal (%) [4]: 100%
Population Pyknosed Nuclei (%) [4]: 22.58% and 15.58%
Population Tubulin-Different-Phenotype (%) [4]: 17.82% and 16.88%
Total Cell Count [4]: 155 and 199
Population Fragmented Nuclei (%) [5]: 9.45% and 6.06%
Population Healthy Nuclei (%) [5]: 81.89% and 88.26%
Population Hoechst High Intensity Objects (%) [5]: 0%
Population Membrane Permeable-Phenotype (%) [5]: 0.48% and 1.29%
Population Mitochondria Different-Phenotype (%) [5]: 12.02% and 2.58%
Population Mitotic Cells (%) [5]: 63.64% and 93.33%
Population Normal (%) [5]: 100%
Population Pyknosed Nuclei (%) [5]: 8.66% and 5.68%
Population Tubulin-Different-Phenotype (%) [5]: 2.88% and 11.59%
Total Cell Count [5]: 254 and 264
Population Apoptotic (%) [6]: 27.27% and 18.18%
Population Fragmented Nuclei (%) [6]: 9.49% and 6.84%
Population Healthy Nuclei (%) [6]: 83.54% and 87.37%
Population Hoechst High Intensity Objects (%) [6]: 0%
Population Membrane Permeable-Phenotype (%) [6]: 1.52% and 1.81%
Population Mitotic Cells (%) [6]: 72.73% and 81.82%
Population Normal (%) [6]: 100%
Population Pyknosed Nuclei (%) [6]: 6.96% and 5.79%
Population Tubulin-Different-Phenotype (%) [6]: 9.85% and 22.29%
Total Cell Count [6]: 158 and 190
